# An excerpt weighted towards active compounds, which were near 2.6% of everything screened.
# Rev-erbA mod: modulators of human Rev-erb alpha DNA binding; 370,000 tested, 0.79% active; activity, % at 10 µM; Rev-erbα–FITC-DNA binding, fluorescence polarization, 90 min;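 active = activity above about 14%, limit read from the data; passing the limit was not always enough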;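 also: 0% = DMSO wells with 35 nM protein and 100% = DMSO wells with 750 nM protein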
# NR2E3 ag-1: activates human NR2E3 receptor. Q9Y5X4. CHO-S Gal4-NCOR/VP16-NR2E3 two-hybrid, luciferase. inhibition of corepressor binding, % at 3.98 µM. 360,000 tested, 0.35% active;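 active = inhibition above the mean of all tested compounds plus 3 SD, cut at about 70% in these data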;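 also: 0% = DMSO with NR2E3 transfected cells and 100% = cells lacking NR2E3 construct; higher means lower luciferase signal from less NR2E3 corepressor binding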
# PG9 binder: PG9 antibody binding by small molecule; 360,000 tested, 0.43% active; inhibition, % at 6.7 µM; AID 624416; TR-FRET gp120-PG9 antibody binding; in the data active = inhibition above about 8.5%
# rCAG RNA binder: binds r(CAG) RNA repeats. 370,000 tested, 1.3% active. r(CAG) RNA repeat, TO-PRO-1 dye displacement fluorescence. AID 651821. inhibition, % at 3 µM;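 active = inhibition above the plate cutoff, the mean of all test compounds on that plate plus 3 SD, cut at about 35% in these data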;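 also: 0% = DMSO alone and 100% = 100 µM mitoxantrone as full dye displacement; higher means more dye released from RNA so lower well fluorescence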
# NR2E3 ag-2: agonists of human nuclear receptor NR2E3. Q9Y5X4. GST-NR2E3/biotin-RetCOR TR-FRET, 1536-well. inhibition of corepressor binding, % at 4.78 µM. 320,000 tested, 0.12% active;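 active = percent inhibition above the cutoff of mean plus 3 SD of all tested compounds, set per screening campaign, cut at about 20% in these data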;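 also: 0% = DMSO wells and 100% = biotin wells as full block of FRET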
#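 System: GST-tagged NR2E3 plus biotinylated RetCOR corepressor; Buffer or medium: pH 7.5 Tris-based buffer; Probe or stimulus: RetCOR corepressor, biotinylated, 7 nM; Doses: compound at 4.8 µM, single dose; Schedule: 5 h incubation at 4 °C; Technique: time-resolved FRET; Evaluation: percent inhibition of TR-FRET ratio; Replication: one well per compound, singlicate testing.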
# PG9 binder conf: PG9 antibody binding, confirmed | shares compounds with PG9 binder | TR-FRET PG9 antibody binding, biochemical | inhibition, % at 6.7 µM | 1,500 tested, 90% active | AID 651571; in the data active = inhibition above about 9%
# PGV04 counter: counter-screen for PG9 binders: binding control antibody PGV04. shares compounds with PG9 binder. TR-FRET PGV04 antibody-gp120 binding, biochemical. inhibition, % at 6.7 µM. 1,500 tested, 95% active; in the data active = inhibition above about 9.5%
# rCAG bind conf: r(CAG) RNA repeat binding, confirmation; inhibition, % at 3 µM; 4,300 tested, 70% active; shares compounds with rCAG RNA binder; TO-PRO-1 dye displacement fluorescence; AID 652065;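 active = inhibition above a per-plate cutoff, the mean inhibition of sample wells plus 3 SD, cut at about 35% in these data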;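 also: loss of TO-PRO-1 fluorescence as compound displaces dye from 1x1 AA loop RNA; 0% = DMSO only wells and 100% = 100 µM mitoxantrone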
# dCAG dye counter: disrupts DNA CAG TO-PRO-1 complex, flagging rCAG hits; shares compounds with rCAG RNA binder; d(CAG) DNA oligo TO-PRO-1 dye displacement, fluorescence; inhibition, % at 3 µM; 4,300 tested, 94% active;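 active = inhibition above its plate's cutoff, the mean test-well inhibition plus 3 SD, cut at about 4.8% in these data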;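 also: 0% = DNA dye mix with DMSO and 100% = 100 µM mitoxantrone; hits displace the dye from DNA and so lower well fluorescence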
# DNA CAG DR: counter-screen for rCAG binders: inhibitors of DNA CAG TO-PRO-1 complex; DNA CAG/GTC duplex TO-PRO-1 dye displacement fluorescence; IC50, µM; 250 tested, 20% active; shares compounds with rCAG RNA binder; in the data active = IC50 below about 10 µM
# NR1D1 mod conf: confirmation of modulators of human Rev-erb alpha DNA binding. shares compounds with Rev-erbA mod. Rev-erb alpha FITC-DNA binding, fluorescence polarization, 90 min. activation, % at 25 µM. 3,000 tested, 61% active;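 active = activation at or above a set limit, or at least 3 SD above the negative control mean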;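 also: 0% = 35 nM protein with DMSO and 100% = 750 nM protein high control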
# RORg DNA counter: counter-screen for Rev-erb alpha modulators: RORgamma DNA binding; shares compounds with Rev-erbA mod; purified RORgamma protein-FITC-DNA binding, fluorescence polarization; IC50, µM; 910 tested, 8% active; AID 1259320;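 active = Compounds whose fitted half-maximal concentration for disrupting protein-DNA binding is below 10 micromolar; the record names Rev-erb in its text, so the target is in doubt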
# Starred values were filed as active, the others as inactive; i = inactive; x = no result given.
SMILES,Rev-erbA mod,NR2E3 ag-1,PG9 binder,rCAG RNA binder,NR2E3 ag-2,PG9 binder conf,PGV04 counter,rCAG bind conf,dCAG dye counter,others
Cc1ccc(S(=O)(=O)Nc2nc(C)c(C(=O)N/N=C/c3ccccc3)s2)cc1,2,-18,0,80*,1,x,x,70*,24*,DNA CAG DR=i
COc1cccc(-c2nnc3sc(-c4cccs4)nn23)c1,41*,-59,39*,4,0,33*,57*,x,x,NR1D1 mod conf=13
CC(=O)CSc1nc(N)c(C#N)c(-c2cccs2)c1C#N,5,-14,0,1,2,x,x,x,x,
Cc1ccc2nc(-c3ccc(NC(=O)CSc4nccc(=O)[nH]4)cc3)sc2c1,10,-49,12*,40*,4,11*,36*,71*,33*,DNA CAG DR=>30
Cc1csc(N/N=C/c2ccc(O)c([N+](=O)[O-])c2)n1,7,-21,-18,28,-1,x,x,x,x,
S=c1[nH]nc(COc2ccccc2)n1/N=C/c1ccc(Cl)cc1,-2,3,1,44*,x,x,x,30,7.4*,
O=C(Nc1ccccc1C(=O)O)c1cccc(NS(=O)(=O)c2ccc(Br)cc2)c1,0,-37,-1,81*,-5,x,x,68*,26*,
NS(=O)(=O)c1ccc(Oc2ccc(S(N)(=O)=O)cc2)cc1,-4,-6,2,3,2,x,x,x,x,
Cc1ccc(C(=O)Nc2nnc(NC(=S)Nc3ccccc3)s2)cc1,14,-111,12*,70*,4,16*,20*,39*,30*,
O=C1OC(c2ccccc2)=N/C1=C/c1cccc(OC(=O)c2cccs2)c1,0,-5,-3,19,6,x,x,x,x,
Cc1cc(NC(=O)CSc2nc3c(c(-c4cccnc4)c2C#N)CCC3)no1,41*,-25,20*,2,-1,32*,66*,x,x,NR1D1 mod conf=39*
CC1(C)S[C@@H]2[C@H](NC(=O)[C@H](N)c3ccc(O)cc3)C(=O)N2[C@H]1C(=O)O,8,8,0,24,3,x,x,x,x,
COc1ccc(NC(=O)c2sc3cc(C(F)(F)F)cnc3c2-c2cccs2)cc1,112*,2,9.6*,-4,0,18*,71*,x,x,NR1D1 mod conf=73*;RORg DNA counter=>40
COCCn1c(SCC(=O)Nc2c(C)n(C)n(-c3ccccc3)c2=O)nc2ccccc2c1=O,-2,-39,-1,-2,4,x,x,x,x,
C(=NN1CCCCCC1)c1cccc2ccccc12,0,6,0,4,x,x,x,x,x,
CCCCSc1nc(SCC(=O)NCc2ccco2)c2c3c(sc2n1)COC(C)(CC)C3 (stereo not given),40*,-15,12*,10,2,10*,17*,x,x,NR1D1 mod conf=28*
Cc1ccc2c(c1C)NC(=O)C21N2CCCC2C(C(=O)c2ccc3ccccc3c2)C12C(=O)Nc1ccccc12 (stereo not given),8,1,-1,14,x,x,x,x,x,
CCN(C[C@H]1N[C@@](Cc2ccccc2)(C(=O)OC)[C@H]2C(=O)N(C)C(=O)[C@@H]12)C(=O)Nc1ccc(C(F)(F)F)cc1,3,-22,-1,-1,x,x,x,x,x,
COc1ccc2c(Cl)c(C(=O)NN)sc2c1,0,-4,-2,7,0,x,x,x,x,
CCCOc1ccc(C(CC(=O)O)NC(=O)c2sc3ccccc3c2Cl)cc1 (stereo not given),-1,7,11*,53*,6,15*,21*,42*,9.9*,
